In ChEMBL document CHEMBL1125557, “Dihydropyrimidine angiotensin II receptor antagonists” (J Med Chem, 1992):
Several values for one entry are separate records, joined by “and”; a condition that tells them apart may be missing. Identical values can stand only once. Values belong to the compound of their own block, whether it stands above or below them.

Legend:
Rattus norvegicus [1] = experiment: In vivo antihypertensive activity against spontaneously hypertensive rats after oral administration of 30 uM/Kg dose between 12-18 hours; type: functional
Method in brief: (§1)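 Male SHR, surgically prepared, recovered 2 weeks on regular food and water. Low-NaCl diet from 5 days before testing; furosemide 2.5 mg/kg on 3 consecutive days before testing. Compounds given orally as agar suspension. Mean arterial pressure monitored for 24 h; maximum % fall in pressure per 6-h interval, n = 8-10.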

[2] = target: T1, Type-1 angiotensin II receptor B (Rattus norvegicus, UniProt P29089); experiment: Inhibition of [125I]- Sar,Ile8-angiotensin II binding to rat adrenal cortical membrane angiotensin II receptor
T1 sequence (P29089 whole entry): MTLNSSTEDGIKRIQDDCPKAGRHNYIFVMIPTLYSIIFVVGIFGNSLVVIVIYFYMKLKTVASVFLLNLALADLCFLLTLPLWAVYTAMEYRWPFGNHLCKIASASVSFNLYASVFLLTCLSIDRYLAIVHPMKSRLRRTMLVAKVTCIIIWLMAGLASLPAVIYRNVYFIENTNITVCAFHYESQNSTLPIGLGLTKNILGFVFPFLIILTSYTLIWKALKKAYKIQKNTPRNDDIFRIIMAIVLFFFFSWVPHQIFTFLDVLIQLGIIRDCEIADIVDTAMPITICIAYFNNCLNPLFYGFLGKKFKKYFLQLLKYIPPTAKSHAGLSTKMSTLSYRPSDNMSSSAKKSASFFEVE

Rattus norvegicus [3] = experiment: In vivo antihypertensive activity against spontaneously hypertensive rats after oral administration of 10 uM/Kg dose between 6-12 hours; type: functional; method in brief: as §1
Rattus norvegicus [4] = experiment: In vivo antihypertensive activity against spontaneously hypertensive rats after oral administration of 10 uM/Kg dose between 0-6 hours; type: functional; method in brief: as §1
Rattus norvegicus [5] = experiment: In vivo antihypertensive activity against spontaneously hypertensive rats after oral administration of 30 uM/Kg dose between 6-12 hours; type: functional; method in brief: as §1
Oryctolagus cuniculus = species: Oryctolagus cuniculus; experiment: In vitro functional potency by antagonism of angiotensin II induced contraction of isolated rabbit aorta
Method in brief: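 Isolated rabbit aorta contracted by angiotensin II; antagonism expressed as KB (nM, ±SEM).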

Rattus norvegicus [6] = experiment: In vivo antihypertensive activity against spontaneously hypertensive rats after oral administration of 30 umol/kg dose between 0-6 hours; type: functional; method in brief: as §1
Rattus norvegicus [7] = experiment: In vivo antihypertensive activity against spontaneously hypertensive rats after oral administration of 10 uM/Kg dose between 18-24 hours; type: functional; method in brief: as §1
Rattus norvegicus [8] = experiment: Compound was tested in vivo for antagonistic activity for the 50% inhibition of AII pressor response in male rats after intravenous administration; type: functional
Method in brief: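 Normotensive male rats received three doses of test agent iv, then AII challenge (100 ng/kg iv) 2 min later. ED50 (dose halving the AII pressor response) from simplex curve fit of log dose versus maximum percent inhibition; n = 4.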

Rattus norvegicus [9] = experiment: In vivo antihypertensive activity against spontaneously hypertensive rats after oral administration of 10 uM/Kg dose between 12-18 hours; type: functional; method in brief: as §1
Rattus norvegicus [10] = experiment: In vivo antihypertensive activity against spontaneously hypertensive rats after oral administration of 30 uM/Kg dose between 18-24 hours; type: functional; method in brief: as §1
Rattus norvegicus [11] = experiment: In vivo antihypertensive activity against spontaneously hypertensive rats after oral administration of 30 uM/Kg dose between 0-6 hours; type: functional; method in brief: as §1
Rattus norvegicus [12] = experiment: In vivo antihypertensive activity against spontaneously hypertensive rats after oral administration of 10 umol/kg dose between 0-6 hours; type: functional; method in brief: as §1
Rattus norvegicus [13] = experiment: In vivo antihypertensive activity against spontaneously hypertensive rats after oral administration of 10 umol/kg dose between 6-12 hours; type: functional; method in brief: as §1
Rattus norvegicus [14] = experiment: In vivo antihypertensive activity against spontaneously hypertensive rats after oral administration of 30 umol/kg dose between 18-24 hours; type: functional; method in brief: as §1
Rattus norvegicus [15] = experiment: In vivo antihypertensive activity against spontaneously hypertensive rats after oral administration of 30 umol/kg dose between 12-18 hours; type: functional; method in brief: as §1
Rattus norvegicus [16] = experiment: In vivo antihypertensive activity against spontaneously hypertensive rats after oral administration of 30 umol/kg dose between 6-12 hours; type: functional; method in brief: as §1

SMILES: CCCCC1=NC(Cl)=C(C(=O)OCC)C(C)N1Cc1ccc(-c2ccccc2-c2nnn[n-]2)cc1.[K+] (stereo unspecified)
Decrease in blood pressure (Rattus norvegicus [1]): 19%
Ki [2]: 0.0083 µM
Decrease in blood pressure (Rattus norvegicus [3]): 14%
Decrease in blood pressure (Rattus norvegicus [4]): 14%
Decrease in blood pressure (Rattus norvegicus [5]): 20%
Kb (Oryctolagus cuniculus; Oryctolagus cuniculus, Aorta): 0.0053 µM
Decrease in blood pressure (Rattus norvegicus [6]): 23%
Decrease in blood pressure (Rattus norvegicus [7]): 17%
ED50 (Rattus norvegicus [8]): 1.65 µmol/kg
Decrease in blood pressure (Rattus norvegicus [9]): 15%
Decrease in blood pressure (Rattus norvegicus [10]): 20%

SMILES: CCCCc1nc(-c2ccccc2)c(C(=O)OCC)c(=O)n1Cc1ccc(-c2ccccc2C(=O)O)cc1
Ki [2]: 1.6 µM
Kb (Oryctolagus cuniculus; Oryctolagus cuniculus, Aorta): 0.14 µM

SMILES: CCCCC1=NC(C)(C)C(C(=O)OCC)=C(Cl)N1Cc1ccc(-c2ccccc2-c2nn[nH]n2)cc1
Decrease in blood pressure (Rattus norvegicus [1]): 4%
Ki [2]: 0.0011 µM
Decrease in blood pressure (Rattus norvegicus [11]): 5%
Decrease in blood pressure (Rattus norvegicus [5]): 3%
Kb (Oryctolagus cuniculus; Oryctolagus cuniculus, Aorta): 0.024 µM
ED50 (Rattus norvegicus [8]): 2.4 µmol/kg
Decrease in blood pressure (Rattus norvegicus [10]): 2%

SMILES: CCCCc1ncc(C(=O)OCC)c(=O)n1Cc1ccc(-c2ccccc2C(=O)O)cc1
Ki [2]: 0.082 µM
Kb (Oryctolagus cuniculus; Oryctolagus cuniculus, Aorta): 0.61 µM

SMILES: CCCCC1=NC(Cl)=C(C(=O)OCC)C(c2ccccc2)N1Cc1ccc(-c2ccccc2C(=O)O)cc1 (stereo unspecified)
Kb (Oryctolagus cuniculus; Oryctolagus cuniculus, Aorta): 1 µM

SMILES: CCCCC1=NC(Cl)=C(C(=O)O)C(C)N1Cc1ccc(-c2ccccc2-c2nn[nH]n2)cc1 (stereo unspecified)
Decrease in blood pressure (Rattus norvegicus [1]): 2%
Ki [2]: 0.001 µM
Decrease in blood pressure (Rattus norvegicus [11]): 8%
Decrease in blood pressure (Rattus norvegicus [5]): 0%
Kb (Oryctolagus cuniculus; Oryctolagus cuniculus, Aorta): 0.00045 µM
ED50 (Rattus norvegicus [8]): 0.076 µmol/kg
Decrease in blood pressure (Rattus norvegicus [10]): 1%

SMILES: CCCCc1nc(Cl)c(CO)n1Cc1ccc(-c2ccccc2-c2nnn[n-]2)cc1.[K+] [LOSARTAN POTASSIUM]
Decrease in blood pressure (Rattus norvegicus [12]): 13%
Decrease in blood pressure (Rattus norvegicus [13]): 20%
Kb (Oryctolagus cuniculus): 0.0026 µM
Decrease in blood pressure (Rattus norvegicus [6]): 31%
ED50 (Rattus norvegicus [8]): 1.8 µmol/kg
Decrease in blood pressure (Rattus norvegicus [14]): 38% and 24%
Decrease in blood pressure (Rattus norvegicus [15]): 37% and 22%
Decrease in blood pressure (Rattus norvegicus [16]): 35%

SMILES: CCCCc1nc(Cl)c(CO)n1Cc1ccc(-c2ccccc2-c2nnn[nH]2)cc1 [LOSARTAN]
Kb (Oryctolagus cuniculus): 0.086 µM

Now from value to compound, other results behind:

Ki [2]: 0.99 µM
SMILES: CCCCC1=NC(C)=C(C(=O)OCC)C(C)N1Cc1ccc(-c2ccccc2C(=O)O)cc1 (stereo unspecified)
Kb (Oryctolagus cuniculus; Oryctolagus cuniculus, Aorta): 0.66 µM

Ki [2]: 0.85 µM
SMILES: CCCCC1=NC(c2ccccc2)=C(C(=O)OCC)C(C)N1Cc1ccc(-c2ccccc2C(=O)O)cc1 (stereo unspecified)
Kb (Oryctolagus cuniculus; Oryctolagus cuniculus, Aorta): 0.63 µM

Ki [2]: 0.058 µM
SMILES: CCCCC1=NC(C)(C)C(C(=O)OCC)=C(Cl)N1Cc1ccc(-c2ccccc2C(=O)O)cc1
Kb (Oryctolagus cuniculus; Oryctolagus cuniculus, Aorta): 0.023 µM

Ki [2]: 0.15 µM
SMILES: CCCCc1nc(C)c(C(=O)OCC)c(=O)n1Cc1ccc(-c2ccccc2C(=O)O)cc1
Kb (Oryctolagus cuniculus; Oryctolagus cuniculus, Aorta): 0.095 µM

Ki [2]: 0.041 µM
SMILES: CCCCC1=NC(Cl)=C(C(=O)OCC)C(C)N1Cc1ccc(-c2ccccc2C(=O)O)cc1 (stereo unspecified)
Kb (Oryctolagus cuniculus; Oryctolagus cuniculus, Aorta): 0.07 µM

Ki [2]: 0.19 µM
SMILES: CCCCC1=NC(c2ccc(Cl)cc2)=C(C(=O)OCC)C(C)N1Cc1ccc(-c2ccccc2C(=O)O)cc1 (stereo unspecified)
Kb (Oryctolagus cuniculus; Oryctolagus cuniculus, Aorta): 0.52 µM
